In data set [1] the target is T1, Cannabinoid receptor 2 (Homo sapiens, UniProt P34972). As to the kind of experiment: Displacement of [3H]CP55,940 from N-terminal HA-tagged human CB2 receptor expressed in HEK293 cell membranes at 10 uM after 1 hr by microbeta scintillation counting method relative to control. In a few lines:
(§1)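 Single-point competition screen against [3H]CP55,940 in HEK293 cells over-expressing 3HA-tagged hCB2 or hCB1. Compounds giving more than 50% displacement went on to full concentration-response curves.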
Background: In a radioligand displacement assay an active substance lowers the binding of a labelled ligand.

In data set [2] the target is T1, Cannabinoid receptor 2. As to the kind of experiment: Displacement of [3H]CP55,940 from N-terminal HA-tagged human CB2 receptor expressed in HEK293 cell membranes after 1 hr by microbeta scintillation counting method. To be noted: read-out: Ki.
The target of data set [3] is T2, Cannabinoid receptor 1 (Homo sapiens, UniProt P21554). As to the kind of experiment: Displacement of [3H]CP55,940 from N-terminal HA-tagged human CB1 receptor expressed in HEK293 cell membranes at 10 uM after 1 hr by microbeta scintillation counting method relative to control. In a few lines: as §1
Data set [4] has as its target T2, Cannabinoid receptor 1. As to the kind of experiment: Displacement of [3H]CP55,940 from N-terminal HA-tagged human CB1 receptor expressed in HEK293 cell membranes after 1 hr by microbeta scintillation counting method. The following applies: read-out: Ki.
Data set [5] deals with T1, Cannabinoid receptor 2. As to the kind of experiment: Agonist activity at N-terminal HA-tagged human CB2 receptor expressed in HEK293 cells transfected with YFP-Epac-RLuc assessed as decrease in forskolin-stimulated cAMP level by BRET assay. It counts as functional, cell-based. In a few lines:
(§2)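 BRET cAMP biosensor read-out in HEK293 cells expressing HA-tagged human CB1 or CB2, with forskolin stimulation (5 µM). Concentration-response curves; area-under-curve values normalised to forskolin alone = 100% and basal = 0%. EC50 taken for agonists and IC50 for inverse agonists. Mean of at least three independent experiments, each point in duplicate.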

Data set [6] addresses T1, Cannabinoid receptor 2. As to the kind of experiment: Agonist activity at N-terminal HA-tagged human CB2 receptor expressed in HEK293 cells transfected with YFP-Epac-RLuc assessed as decrease in forskolin-stimulated cAMP level by BRET assay relative to control. It counts as functional, cell-based. In a few lines: as §2
In data set [7] the target is T2, Cannabinoid receptor 1. As to the kind of experiment: Agonist activity at N-terminal HA-tagged human CB1 receptor expressed in HEK293 cells transfected with YFP-Epac-RLuc assessed as decrease in forskolin-stimulated cAMP level by BRET assay relative to control. In kind it is functional, cell-based. The essentials:
as §2

Data set [8] concerns the target T1, Cannabinoid receptor 2. As to the kind of experiment: Agonist activity at N-terminal HA-tagged human CB2 receptor expressed in HEK293 cells transfected with YFP-Epac-RLuc assessed as decrease in forskolin-stimulated cAMP level at 10 uM by BRET assay. It counts as functional, cell-based. In a few lines:
(§3)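 Single-concentration screen at 10 µM in CB receptor-expressing HEK293 cells, run with and without CP55,940 as reference agonist. Forskolin-stimulated cAMP read by BRET biosensor. A fall in cAMP is scored as agonism and a rise as inverse agonism.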
On the technique in general: Cyclic AMP is a second messenger, typically raised through Gs and lowered through Gi signalling.

Data set [9] concerns the target T2, Cannabinoid receptor 1. As to the kind of experiment: Agonist activity at N-terminal HA-tagged human CB1 receptor expressed in HEK293 cells transfected with YFP-Epac-RLuc assessed as decrease in forskolin-stimulated cAMP level at 10 uM by BRET assay. It counts as functional, cell-based. In a few lines:
as §3

In data set [10] the test system is HEK293. As to the kind of experiment: Effect on forskolin-stimulated cAMP level in HEK293 cells at 10 uM by BRET assay relative to control. To be noted: human, hek293, 10 µM. It counts as ADME, cell-based. The essentials: (§4)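 Wild-type HEK293 cells lacking transfected receptor, tested at 10 µM and 1 µM. Forskolin-stimulated cAMP measured by BRET as a check that responses are receptor-mediated.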

For data set [11], the system named is HEK293. As to the kind of experiment: Effect on forskolin-stimulated cAMP level in HEK293 cells at 1 uM by BRET assay relative to control. In kind it is ADME, cell-based. The following applies: human, hek293, 1 µM. In a few lines:
as §4

For data set [12], the target named is Proprotein convertase subtilisin/kexin type 9 (Homo sapiens) (UniProt Q8NBP7). As to the kind of experiment: Inhibition of PCSK9 (unknown origin).
Data set [13] concerns the target T3, Free fatty acid receptor 4 (Homo sapiens) (UniProt Q5NUL3).
T3 sequence (whole entry): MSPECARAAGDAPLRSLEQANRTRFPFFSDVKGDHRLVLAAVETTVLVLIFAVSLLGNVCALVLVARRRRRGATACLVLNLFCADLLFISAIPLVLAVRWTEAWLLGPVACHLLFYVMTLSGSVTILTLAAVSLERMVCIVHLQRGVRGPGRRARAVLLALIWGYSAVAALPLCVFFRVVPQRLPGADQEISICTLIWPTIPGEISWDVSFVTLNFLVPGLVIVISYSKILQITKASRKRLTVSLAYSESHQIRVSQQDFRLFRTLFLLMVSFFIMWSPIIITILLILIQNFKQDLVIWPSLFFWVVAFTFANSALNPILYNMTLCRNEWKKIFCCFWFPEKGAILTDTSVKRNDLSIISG
As to the kind of experiment: Agonist activity at GPR120 (unknown origin). It counts as functional.

Data set [14] concerns the target Interleukin-17A (Homo sapiens) (UniProt Q16552). As to the kind of experiment: Inhibition of IL-17 (unknown origin) assessed as disruption of IL-17 protein-protein interaction.
The subject of data set [15] is Leishmania donovani. As to the kind of experiment: Growth inhibition of Leishmania donovani. In kind it is functional, organism-based.
Data set [16] has as its target Potassium voltage-gated channel subfamily KQT member 2 (Homo sapiens) (UniProt O43526). As to the kind of experiment: Agonist activity at KCNQ2 (unknown origin).
The target in data set [17] is T4, Potassium voltage-gated channel subfamily KQT member 3 (Homo sapiens) (UniProt O43525).
T4 sequence (whole entry): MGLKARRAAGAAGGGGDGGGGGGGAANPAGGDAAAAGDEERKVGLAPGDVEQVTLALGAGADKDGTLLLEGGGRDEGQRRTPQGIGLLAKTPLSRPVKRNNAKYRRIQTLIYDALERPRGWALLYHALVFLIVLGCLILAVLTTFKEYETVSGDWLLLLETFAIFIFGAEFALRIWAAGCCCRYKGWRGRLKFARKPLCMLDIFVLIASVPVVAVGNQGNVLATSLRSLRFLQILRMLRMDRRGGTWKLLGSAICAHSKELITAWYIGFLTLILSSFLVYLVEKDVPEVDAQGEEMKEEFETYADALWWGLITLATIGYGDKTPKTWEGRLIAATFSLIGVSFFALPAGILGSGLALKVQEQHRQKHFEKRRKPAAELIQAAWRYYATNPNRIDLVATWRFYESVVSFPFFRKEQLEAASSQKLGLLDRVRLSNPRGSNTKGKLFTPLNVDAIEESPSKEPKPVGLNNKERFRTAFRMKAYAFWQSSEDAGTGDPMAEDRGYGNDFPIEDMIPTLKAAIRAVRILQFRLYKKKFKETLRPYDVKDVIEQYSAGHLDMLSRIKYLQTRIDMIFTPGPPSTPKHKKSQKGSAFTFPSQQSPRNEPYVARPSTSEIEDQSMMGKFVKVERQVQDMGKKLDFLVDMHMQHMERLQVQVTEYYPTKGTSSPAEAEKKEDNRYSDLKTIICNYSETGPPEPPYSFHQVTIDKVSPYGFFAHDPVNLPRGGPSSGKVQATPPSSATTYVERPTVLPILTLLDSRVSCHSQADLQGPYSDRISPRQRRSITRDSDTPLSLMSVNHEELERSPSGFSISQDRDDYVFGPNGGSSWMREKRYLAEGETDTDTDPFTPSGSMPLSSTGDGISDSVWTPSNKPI
As to the kind of experiment: Agonist activity at KCNQ3 (unknown origin).

For data set [18], the target named is T5, Nicotinamide N-methyltransferase (Homo sapiens) (UniProt P40261).
T5 sequence (whole entry): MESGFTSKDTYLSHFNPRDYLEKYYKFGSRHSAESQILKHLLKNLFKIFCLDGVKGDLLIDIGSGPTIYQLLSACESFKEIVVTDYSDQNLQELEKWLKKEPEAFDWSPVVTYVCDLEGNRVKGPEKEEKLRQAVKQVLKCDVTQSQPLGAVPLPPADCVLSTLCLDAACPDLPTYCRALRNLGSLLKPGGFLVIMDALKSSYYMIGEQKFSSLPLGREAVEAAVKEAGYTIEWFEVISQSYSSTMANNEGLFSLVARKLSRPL
As to the kind of experiment: Inhibition of NNMT (unknown origin).

pEC50, pKi: −log10 of the molar value. Active and inactive are the calls of the source. The calls are words filed in the database; no cut-off is given here.

This is an account of results in ChEMBL document CHEMBL4251662, “Alkyl indole-based cannabinoid type 2 receptor tools: Exploration of linker and fluorophore attachment” (Eur J Med Chem, 2018).

T1 sequence (P34972 whole entry): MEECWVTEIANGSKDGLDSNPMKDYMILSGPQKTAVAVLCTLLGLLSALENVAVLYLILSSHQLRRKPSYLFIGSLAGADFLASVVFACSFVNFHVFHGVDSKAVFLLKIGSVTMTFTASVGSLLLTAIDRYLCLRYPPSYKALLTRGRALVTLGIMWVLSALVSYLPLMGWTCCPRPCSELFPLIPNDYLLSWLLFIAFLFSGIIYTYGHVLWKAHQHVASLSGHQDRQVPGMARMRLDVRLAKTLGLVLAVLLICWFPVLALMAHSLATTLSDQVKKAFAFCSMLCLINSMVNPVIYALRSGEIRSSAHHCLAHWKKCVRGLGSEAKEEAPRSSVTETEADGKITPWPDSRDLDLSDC
T2 sequence (P21554 whole entry): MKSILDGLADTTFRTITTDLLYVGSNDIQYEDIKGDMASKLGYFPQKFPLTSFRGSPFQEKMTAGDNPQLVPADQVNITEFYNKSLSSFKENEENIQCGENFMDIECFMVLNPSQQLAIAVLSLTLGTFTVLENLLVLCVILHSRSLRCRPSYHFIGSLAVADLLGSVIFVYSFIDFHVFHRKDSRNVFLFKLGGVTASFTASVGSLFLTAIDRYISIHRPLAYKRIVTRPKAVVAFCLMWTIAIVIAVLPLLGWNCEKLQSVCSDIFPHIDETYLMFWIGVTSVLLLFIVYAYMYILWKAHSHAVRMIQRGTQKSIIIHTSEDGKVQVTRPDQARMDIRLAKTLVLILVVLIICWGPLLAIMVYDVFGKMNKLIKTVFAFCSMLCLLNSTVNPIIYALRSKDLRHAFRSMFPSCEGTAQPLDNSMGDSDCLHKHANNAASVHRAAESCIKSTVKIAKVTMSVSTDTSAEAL
Interleukin-17A (Homo sapiens), sequence (Q16552 whole entry): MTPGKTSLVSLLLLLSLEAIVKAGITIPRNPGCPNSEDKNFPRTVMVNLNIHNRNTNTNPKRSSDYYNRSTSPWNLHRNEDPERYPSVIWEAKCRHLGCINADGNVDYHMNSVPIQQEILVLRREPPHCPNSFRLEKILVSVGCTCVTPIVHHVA
Potassium voltage-gated channel subfamily KQT member 2 (Homo sapiens), sequence (O43526 whole entry): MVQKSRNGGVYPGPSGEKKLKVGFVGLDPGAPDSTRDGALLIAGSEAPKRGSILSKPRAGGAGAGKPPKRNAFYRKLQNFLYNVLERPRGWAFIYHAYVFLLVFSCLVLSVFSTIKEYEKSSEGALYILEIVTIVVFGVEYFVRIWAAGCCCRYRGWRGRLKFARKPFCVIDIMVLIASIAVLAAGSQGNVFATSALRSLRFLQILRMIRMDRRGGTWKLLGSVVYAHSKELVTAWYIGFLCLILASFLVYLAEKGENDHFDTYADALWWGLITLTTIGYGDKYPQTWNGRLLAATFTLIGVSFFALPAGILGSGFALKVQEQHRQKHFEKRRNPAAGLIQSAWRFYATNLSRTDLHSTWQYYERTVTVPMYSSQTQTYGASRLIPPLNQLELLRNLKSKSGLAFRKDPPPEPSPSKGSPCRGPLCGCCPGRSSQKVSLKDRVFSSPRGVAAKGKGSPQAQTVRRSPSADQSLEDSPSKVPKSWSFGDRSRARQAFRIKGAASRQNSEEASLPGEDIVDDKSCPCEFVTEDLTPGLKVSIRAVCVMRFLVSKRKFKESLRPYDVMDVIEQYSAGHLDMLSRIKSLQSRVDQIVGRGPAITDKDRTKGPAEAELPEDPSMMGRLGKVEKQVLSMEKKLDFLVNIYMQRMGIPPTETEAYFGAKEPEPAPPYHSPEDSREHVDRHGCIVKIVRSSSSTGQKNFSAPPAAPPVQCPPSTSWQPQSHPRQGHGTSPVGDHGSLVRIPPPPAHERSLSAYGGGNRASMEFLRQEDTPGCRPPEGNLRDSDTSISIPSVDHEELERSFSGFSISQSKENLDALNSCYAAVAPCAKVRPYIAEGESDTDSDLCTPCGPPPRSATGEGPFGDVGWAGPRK
Proprotein convertase subtilisin/kexin type 9 (Homo sapiens), sequence (Q8NBP7 31-152 limits assumed): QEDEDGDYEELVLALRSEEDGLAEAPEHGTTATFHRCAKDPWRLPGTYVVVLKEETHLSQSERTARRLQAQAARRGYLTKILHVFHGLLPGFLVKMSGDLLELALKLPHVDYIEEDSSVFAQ
Proprotein convertase subtilisin/kexin type 9 (Homo sapiens), sequence (Q8NBP7 153-692 limits assumed): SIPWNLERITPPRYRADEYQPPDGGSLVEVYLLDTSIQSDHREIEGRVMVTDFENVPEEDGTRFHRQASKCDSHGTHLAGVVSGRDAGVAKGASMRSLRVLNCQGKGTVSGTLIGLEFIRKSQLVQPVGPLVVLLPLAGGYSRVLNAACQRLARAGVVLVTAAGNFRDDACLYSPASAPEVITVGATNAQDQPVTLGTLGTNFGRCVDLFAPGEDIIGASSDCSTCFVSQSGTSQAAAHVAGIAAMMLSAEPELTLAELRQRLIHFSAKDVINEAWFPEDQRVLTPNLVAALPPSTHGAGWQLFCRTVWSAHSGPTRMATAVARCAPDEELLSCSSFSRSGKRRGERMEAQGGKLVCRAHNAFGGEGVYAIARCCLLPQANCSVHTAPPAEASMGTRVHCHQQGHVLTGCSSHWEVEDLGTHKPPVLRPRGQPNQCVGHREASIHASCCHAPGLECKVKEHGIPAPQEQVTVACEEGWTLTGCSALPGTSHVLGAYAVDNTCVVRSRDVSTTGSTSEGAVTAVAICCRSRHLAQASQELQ

`O=C(c1cn(CCN2CCOCC2)c2ccc(O)cc12)C1CCCCC1`: the inhibition in data set [1] and in [3] was over 50% each time. Also, the pKi (in general, the Ki on a negative log10 scale, so that one unit is a factor of ten) in data set [2] was 6.05; in data set [4] it was under 5.00. Moreover, the pEC50 (usually the negative decadic logarithm of the EC50, by convention in mol/L) in data set [5] was 7.73. For the same compound, the Emax (usually the greatest response seen or fitted, relative to the assay's reference) in data set [6] turned out to be 74.1%; in [7] it was 74.3%. Also, the result in data set [8] and in [9] was Active. Also, the values for the Activity in [10] and in data set [11] were 105.1% and 105.9%, respectively.
Take `COc1ccc(C(=O)c2cn(CC3CCOCC3)c3c(OCc4ccccc4)cccc23)cc1`: the inhibition entry in data set [12], in [14] and in data set [18] was “inactive” in each case. In addition, the result in data set [13], in data set [16] and in data set [17] was inactive. Further, the “growth inhibition (GI)” value in [15] is “inactive”.
Regarding `O=C(c1cccc2ccccc12)c1cn(CCN2CCOCC2)c2ccc(O)cc12`, the inhibition in data set [1] and in data set [3] was over 50% in each case. In addition, the pKi in data set [2] is 6.77; in [4], 5.55. In addition, the pEC50 in [5] is 8.06. Further, the Emax in [6] came to 77.4%; in data set [7], 54.6%. Also, the result in data set [8] and in [9] was Active. Moreover, the Activity in [10] is listed as 118.7%; in data set [11] it was 101.9%.
With `COc1ccc(C(=O)c2cn(CC3CCOCC3)c3ccc(OCc4ccccc4)cc23)cc1`, the inhibition result in data set [12], in data set [14] and in data set [18] was “inactive” each time. Besides, the outcome in data set [13], in data set [16] and in data set [17] was inactive. Also, the “growth inhibition (GI)” value in data set [15] is “inactive”.
On to `COc1ccc(C(=O)c2cn(CCN3CCOCC3)c3ccc(O)cc23)cc1`, for which the inhibition in data set [1] and in [3] was over 50% throughout. Further, the pKi in data set [2] is 6.13; in data set [4], under 5.00. The pEC50 in [5] is 8.27. Besides, the Emax came out at 67.5% in data set [6] and 70.4% in [7]. Moreover, the outcome in [8] and in data set [9] was Active. Also, the Activity worked out at 105.2% in data set [10] and 101.9% in data set [11].
On to `O=C(c1cccc2ccccc12)c1cn(CC2CCOCC2)c2ccc(O)cc12`, for which the inhibition in data set [1] and in data set [3] was over 50% throughout. Also, the results for the pKi in data set [2] and in data set [4] were 6.56 and 6.08, respectively. Further, in [5], the pEC50 is 7.83. The Emax in data set [6] came to 64.4%; in [7], 52.4%. Further, the outcome in [8] and in data set [9] was Active. Also, the Activity in data set [10] worked out at 108.1%; in [11], 95%. In addition, the inhibition entry in data set [12], in data set [14] and in [18] was “inactive” in each case. Besides, the result in [13], in data set [16] and in data set [17] was inactive. Besides, the “growth inhibition (GI)” value in [15] was “inactive”.
Turning to `COc1ccc(C(=O)c2cn(CC3CCOCC3)c3c(OCC(=O)O)cccc23)cc1`, the inhibition in [1] and in data set [3] was over 50% each time. Also, the pKi is 6.24 in data set [2] and under 5.00 in data set [4]. Further, in data set [5], the pEC50 was under 5.00. The Emax in data set [6] amounted to 84.9%; in data set [7], 80.5%. The outcome in [8] and in [9] was Active. For the same compound, the figures for the Activity in data set [10] and in data set [11] were 102.8% and 104.5%, respectively.
On to `COc1ccc(C(=O)c2cn(CC3CCOCC3)c3ccc(OCC(=O)O)cc23)cc1`, for which the inhibition in data set [1] and in data set [3] was over 50% throughout. In addition, the pKi in data set [2] was 5.78; in [4], under 5.00. In addition, in data set [5], the pEC50 was 7.15. Moreover, the Emax stood at 57.4% in data set [6] and 60.4% in [7]. For the same compound, the result in data set [8] and in data set [9] was Active. Further, the values for the Activity in data set [10] and in data set [11] were 100.1% and 98.8%, respectively.
With `COc1ccc(C(=O)c2cn(CC3CCOC3)c3ccc(OCc4ccccc4)cc23)cc1` (stereo unspecified), the inhibition entry in data set [12], in data set [14] and in data set [18] was “inactive” each time. The outcome in [13], in data set [16] and in data set [17] was inactive. Moreover, the “growth inhibition (GI)” value in [15] was “inactive”.
Consider `O=C(c1cccc2ccccc12)c1cn(CC2CCOCC2)c2ccc(OCc3ccccc3)cc12`, for which the inhibition entry in [12], in [14] and in data set [18] was “inactive” in each case. Also, the result in data set [13], in data set [16] and in data set [17] was inactive. In data set [15], the “growth inhibition (GI)” value is “inactive”.
